Data: ChEMBL document CHEMBL1136991, “Novel potent BRAF inhibitors: toward 1 nM compounds through optimization of the central phenyl ring” (J Med Chem, 2009)

Key:
[1] = molecular target: Protein kinase C alpha type (Homo sapiens) (UniProt P17252); assay: Inhibition of PKCalpha at 1 uM relative to control
[2] = molecular target: T1, Serine/threonine-protein kinase B-raf (Homo sapiens, UniProt P15056, V600E); assay: Inhibition of BRAF V600E mutant
In short: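 Purified, isolated V600E BRAF enzyme assayed in vitro; potency reported as IC50.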

[3] = molecular target: Mitogen-activated protein kinase 10 (Homo sapiens) (UniProt P53779); assay: Inhibition of JNK3 at 1 uM relative to control
Chain of Mitogen-activated protein kinase 10 (Homo sapiens) (P53779 whole entry): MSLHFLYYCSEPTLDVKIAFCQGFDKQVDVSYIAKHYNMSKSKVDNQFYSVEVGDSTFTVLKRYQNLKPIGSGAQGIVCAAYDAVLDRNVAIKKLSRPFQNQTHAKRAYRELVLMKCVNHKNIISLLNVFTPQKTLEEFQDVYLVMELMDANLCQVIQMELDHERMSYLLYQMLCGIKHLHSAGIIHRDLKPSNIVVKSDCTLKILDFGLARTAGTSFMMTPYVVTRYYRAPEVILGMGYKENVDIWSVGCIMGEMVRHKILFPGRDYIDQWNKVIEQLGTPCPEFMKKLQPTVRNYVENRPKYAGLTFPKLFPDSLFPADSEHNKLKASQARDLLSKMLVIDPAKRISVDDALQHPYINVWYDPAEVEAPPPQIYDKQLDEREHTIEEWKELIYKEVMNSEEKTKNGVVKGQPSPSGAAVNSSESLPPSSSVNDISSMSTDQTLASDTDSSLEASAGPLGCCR

[4] = molecular target: Dual specificity mitogen-activated protein kinase kinase 1 (Homo sapiens) (UniProt Q02750); assay: Inhibition of MKK1 at 1 uM relative to control
Chain of Dual specificity mitogen-activated protein kinase kinase 1 (Homo sapiens) (Q02750 whole entry): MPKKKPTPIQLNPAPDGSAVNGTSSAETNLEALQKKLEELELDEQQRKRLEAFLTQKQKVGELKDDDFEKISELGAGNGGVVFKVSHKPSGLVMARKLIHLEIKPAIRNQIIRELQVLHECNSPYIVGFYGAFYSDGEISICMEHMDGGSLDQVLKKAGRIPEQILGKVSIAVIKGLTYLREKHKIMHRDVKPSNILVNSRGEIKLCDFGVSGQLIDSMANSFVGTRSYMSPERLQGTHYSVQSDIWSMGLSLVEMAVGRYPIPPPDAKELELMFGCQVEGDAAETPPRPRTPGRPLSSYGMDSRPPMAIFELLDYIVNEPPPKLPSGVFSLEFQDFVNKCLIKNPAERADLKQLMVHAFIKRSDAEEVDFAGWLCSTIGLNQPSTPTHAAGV

[5] = Inhibition of CK2 at 1 uM relative to control
[6] = molecular target: Mitogen-activated protein kinase 9 (Homo sapiens) (UniProt P45984); assay: Inhibition of JNK2 at 1 uM relative to control
Chain of Mitogen-activated protein kinase 9 (Homo sapiens) (P45984 whole entry, looked up): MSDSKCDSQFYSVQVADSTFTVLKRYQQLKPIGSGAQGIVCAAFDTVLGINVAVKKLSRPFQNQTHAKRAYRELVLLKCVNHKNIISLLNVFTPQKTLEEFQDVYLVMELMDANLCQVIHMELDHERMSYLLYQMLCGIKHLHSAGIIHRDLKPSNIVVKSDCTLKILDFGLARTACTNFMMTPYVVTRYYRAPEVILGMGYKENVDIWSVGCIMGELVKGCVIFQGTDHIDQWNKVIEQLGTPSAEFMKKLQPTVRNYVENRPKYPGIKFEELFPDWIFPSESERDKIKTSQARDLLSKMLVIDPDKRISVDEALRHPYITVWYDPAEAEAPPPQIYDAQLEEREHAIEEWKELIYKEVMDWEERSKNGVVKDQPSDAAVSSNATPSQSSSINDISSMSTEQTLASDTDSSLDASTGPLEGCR

[7] = molecular target: Proto-oncogene tyrosine-protein kinase Src (Homo sapiens) (UniProt P12931); assay: Inhibition of Src at 1 uM relative to control
Chain of Proto-oncogene tyrosine-protein kinase Src (Homo sapiens) (P12931 2-536 limits assumed): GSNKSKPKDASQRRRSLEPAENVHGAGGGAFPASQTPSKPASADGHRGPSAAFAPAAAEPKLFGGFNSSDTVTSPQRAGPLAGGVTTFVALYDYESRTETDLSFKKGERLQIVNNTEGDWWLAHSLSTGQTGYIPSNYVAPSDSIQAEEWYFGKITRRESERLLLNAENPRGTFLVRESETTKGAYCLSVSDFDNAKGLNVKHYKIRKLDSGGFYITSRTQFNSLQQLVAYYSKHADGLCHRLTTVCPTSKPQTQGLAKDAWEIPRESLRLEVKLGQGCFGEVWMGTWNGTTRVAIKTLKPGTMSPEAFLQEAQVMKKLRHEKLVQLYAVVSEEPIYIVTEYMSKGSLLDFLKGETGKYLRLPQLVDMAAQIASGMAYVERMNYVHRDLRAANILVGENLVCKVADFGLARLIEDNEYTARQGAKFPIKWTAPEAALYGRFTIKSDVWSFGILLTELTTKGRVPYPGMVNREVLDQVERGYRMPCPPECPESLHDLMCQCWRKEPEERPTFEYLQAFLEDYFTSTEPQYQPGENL

[8] = molecular target: T2, MAP kinase-activated protein kinase 5 (Homo sapiens) (UniProt Q8IW41); assay: Inhibition of PRAK at 1 uM relative to control
T2 sequence (whole entry): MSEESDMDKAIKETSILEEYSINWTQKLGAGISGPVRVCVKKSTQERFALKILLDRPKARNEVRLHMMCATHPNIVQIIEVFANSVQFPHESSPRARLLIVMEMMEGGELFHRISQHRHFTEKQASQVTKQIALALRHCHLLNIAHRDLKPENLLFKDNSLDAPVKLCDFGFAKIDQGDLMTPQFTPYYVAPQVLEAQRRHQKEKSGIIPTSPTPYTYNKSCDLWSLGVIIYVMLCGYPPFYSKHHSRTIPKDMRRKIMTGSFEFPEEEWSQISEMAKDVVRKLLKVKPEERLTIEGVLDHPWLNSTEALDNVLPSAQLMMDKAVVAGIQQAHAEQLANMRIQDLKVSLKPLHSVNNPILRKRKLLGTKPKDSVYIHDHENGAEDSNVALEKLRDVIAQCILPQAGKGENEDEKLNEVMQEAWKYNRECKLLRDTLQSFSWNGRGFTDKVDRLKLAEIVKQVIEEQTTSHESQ

[9] = molecular target: Serine/threonine-protein kinase Nek7 (Homo sapiens) (UniProt Q8TDX7); assay: Inhibition of NEK7 at 1 uM relative to control
Chain of Serine/threonine-protein kinase Nek7 (Homo sapiens) (Q8TDX7 whole entry, looked up): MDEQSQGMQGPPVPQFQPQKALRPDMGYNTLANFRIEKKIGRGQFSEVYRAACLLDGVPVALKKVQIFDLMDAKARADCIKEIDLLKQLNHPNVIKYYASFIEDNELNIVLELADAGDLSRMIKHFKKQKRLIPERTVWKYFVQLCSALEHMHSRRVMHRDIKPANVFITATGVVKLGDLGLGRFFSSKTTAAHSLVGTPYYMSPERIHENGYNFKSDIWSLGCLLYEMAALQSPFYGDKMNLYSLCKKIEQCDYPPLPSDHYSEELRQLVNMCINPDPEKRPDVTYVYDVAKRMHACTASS

[10] = molecular target: SRSF protein kinase 1 (Homo sapiens) (UniProt Q96SB4); assay: Inhibition of SRPK1 at 1 uM relative to control
Chain of SRSF protein kinase 1 (Homo sapiens) (Q96SB4 whole entry): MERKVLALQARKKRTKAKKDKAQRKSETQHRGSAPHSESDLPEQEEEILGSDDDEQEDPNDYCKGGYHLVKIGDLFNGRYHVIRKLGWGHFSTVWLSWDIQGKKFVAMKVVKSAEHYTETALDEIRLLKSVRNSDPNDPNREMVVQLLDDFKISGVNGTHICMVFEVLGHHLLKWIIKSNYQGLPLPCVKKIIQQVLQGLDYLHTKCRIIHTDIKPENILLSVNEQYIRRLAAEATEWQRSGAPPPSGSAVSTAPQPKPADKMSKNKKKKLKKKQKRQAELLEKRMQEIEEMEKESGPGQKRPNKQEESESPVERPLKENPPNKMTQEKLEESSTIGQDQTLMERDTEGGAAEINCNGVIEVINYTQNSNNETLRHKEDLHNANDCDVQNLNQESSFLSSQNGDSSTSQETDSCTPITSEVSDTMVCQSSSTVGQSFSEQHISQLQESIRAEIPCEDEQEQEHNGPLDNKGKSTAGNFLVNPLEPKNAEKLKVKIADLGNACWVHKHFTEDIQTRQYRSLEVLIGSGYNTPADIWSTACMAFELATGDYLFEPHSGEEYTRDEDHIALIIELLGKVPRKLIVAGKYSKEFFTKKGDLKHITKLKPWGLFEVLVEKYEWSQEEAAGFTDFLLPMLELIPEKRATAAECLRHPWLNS

[11] = Inhibition of PHK at 1 uM relative to control
[12] = molecular target: T1, Serine/threonine-protein kinase B-raf; assay: Inhibition of BRAF V600E mutant-mediated ERK phosphorylation in human WM266.4 cells; format: cell-based
In short: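 Cellular pathway read-out: ERK phosphorylation (pERK) was measured in WM266.4 melanoma cells and reported as an IC50.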

[13] = molecular target: Ribosomal protein S6 kinase alpha-5 (Homo sapiens) (UniProt O75582); assay: Inhibition of MSK1 at 1 uM relative to control
Chain of Ribosomal protein S6 kinase alpha-5 (Homo sapiens) (O75582 whole entry, looked up): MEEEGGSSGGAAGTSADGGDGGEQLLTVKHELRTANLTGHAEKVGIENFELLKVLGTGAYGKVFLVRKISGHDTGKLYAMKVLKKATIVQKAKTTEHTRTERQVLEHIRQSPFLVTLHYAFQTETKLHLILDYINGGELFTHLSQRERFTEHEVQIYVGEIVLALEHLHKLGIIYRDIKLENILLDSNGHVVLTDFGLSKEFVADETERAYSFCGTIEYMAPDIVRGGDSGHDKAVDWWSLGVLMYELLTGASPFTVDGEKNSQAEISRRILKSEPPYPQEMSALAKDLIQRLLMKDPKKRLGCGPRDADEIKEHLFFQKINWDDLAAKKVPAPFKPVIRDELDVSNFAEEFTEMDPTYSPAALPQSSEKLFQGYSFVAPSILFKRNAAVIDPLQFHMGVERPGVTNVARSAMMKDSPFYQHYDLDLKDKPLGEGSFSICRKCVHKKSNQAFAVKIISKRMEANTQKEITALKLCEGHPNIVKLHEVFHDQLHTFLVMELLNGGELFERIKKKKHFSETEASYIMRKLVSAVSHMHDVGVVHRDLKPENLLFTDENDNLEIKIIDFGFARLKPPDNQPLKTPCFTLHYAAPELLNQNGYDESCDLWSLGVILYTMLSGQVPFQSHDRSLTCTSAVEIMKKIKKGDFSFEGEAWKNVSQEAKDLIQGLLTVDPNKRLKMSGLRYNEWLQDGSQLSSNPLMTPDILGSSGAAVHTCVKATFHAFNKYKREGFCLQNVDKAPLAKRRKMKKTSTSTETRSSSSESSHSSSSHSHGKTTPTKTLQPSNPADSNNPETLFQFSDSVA

[14] = molecular target: Serine/threonine-protein kinase pim-2 (Homo sapiens) (UniProt Q9P1W9); assay: Inhibition of PIM2 at 1 uM relative to control
[15] = molecular target: Ribosomal protein S6 kinase alpha-1 (Homo sapiens) (UniProt Q15418); assay: Inhibition of RSK1 at 1 uM relative to control
[16] = molecular target: T3, Dual specificity tyrosine-phosphorylation-regulated kinase 3 (Homo sapiens) (UniProt O43781); assay: Inhibition of DYRK3 at 1 uM relative to control
T3 sequence (whole entry): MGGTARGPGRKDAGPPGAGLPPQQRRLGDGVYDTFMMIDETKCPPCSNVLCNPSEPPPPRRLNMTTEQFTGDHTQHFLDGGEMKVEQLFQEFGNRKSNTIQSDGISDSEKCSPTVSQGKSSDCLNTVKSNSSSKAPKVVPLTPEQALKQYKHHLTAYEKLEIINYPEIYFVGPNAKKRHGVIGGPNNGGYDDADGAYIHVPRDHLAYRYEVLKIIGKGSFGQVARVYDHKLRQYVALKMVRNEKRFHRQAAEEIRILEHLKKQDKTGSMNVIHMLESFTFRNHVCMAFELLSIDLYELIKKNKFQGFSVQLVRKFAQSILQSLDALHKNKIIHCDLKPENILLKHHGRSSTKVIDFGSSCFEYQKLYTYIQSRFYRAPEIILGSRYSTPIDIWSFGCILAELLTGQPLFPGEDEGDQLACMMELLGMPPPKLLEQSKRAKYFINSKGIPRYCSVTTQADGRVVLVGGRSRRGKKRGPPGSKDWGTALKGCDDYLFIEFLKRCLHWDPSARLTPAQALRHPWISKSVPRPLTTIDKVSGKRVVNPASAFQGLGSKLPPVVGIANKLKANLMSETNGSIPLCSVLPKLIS

[17] = molecular target: Serine/threonine-protein kinase PLK1 (Homo sapiens) (UniProt P53350); assay: Inhibition of PLK1 at 1 uM relative to control
Chain of Serine/threonine-protein kinase PLK1 (Homo sapiens) (P53350 whole entry): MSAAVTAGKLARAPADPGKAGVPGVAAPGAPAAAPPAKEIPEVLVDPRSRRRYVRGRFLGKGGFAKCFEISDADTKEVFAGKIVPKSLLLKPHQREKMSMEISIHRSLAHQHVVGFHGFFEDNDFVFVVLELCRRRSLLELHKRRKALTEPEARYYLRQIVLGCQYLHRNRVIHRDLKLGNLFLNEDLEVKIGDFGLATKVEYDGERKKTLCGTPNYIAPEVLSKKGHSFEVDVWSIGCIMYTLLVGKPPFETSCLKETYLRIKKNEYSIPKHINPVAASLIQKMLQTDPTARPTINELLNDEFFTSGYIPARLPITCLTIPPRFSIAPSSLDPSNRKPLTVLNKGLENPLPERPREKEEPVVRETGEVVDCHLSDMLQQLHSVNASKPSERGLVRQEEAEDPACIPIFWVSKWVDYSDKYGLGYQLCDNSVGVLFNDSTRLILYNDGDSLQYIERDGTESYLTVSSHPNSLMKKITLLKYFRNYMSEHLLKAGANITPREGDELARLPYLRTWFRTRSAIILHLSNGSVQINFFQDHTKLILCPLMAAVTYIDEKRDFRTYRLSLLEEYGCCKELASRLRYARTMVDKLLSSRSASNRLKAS

[18] = molecular target: T4, Protein kinase C zeta type (Homo sapiens) (UniProt Q05513); assay: Inhibition of PKCzeta at 1 uM relative to control
T4 sequence (whole entry): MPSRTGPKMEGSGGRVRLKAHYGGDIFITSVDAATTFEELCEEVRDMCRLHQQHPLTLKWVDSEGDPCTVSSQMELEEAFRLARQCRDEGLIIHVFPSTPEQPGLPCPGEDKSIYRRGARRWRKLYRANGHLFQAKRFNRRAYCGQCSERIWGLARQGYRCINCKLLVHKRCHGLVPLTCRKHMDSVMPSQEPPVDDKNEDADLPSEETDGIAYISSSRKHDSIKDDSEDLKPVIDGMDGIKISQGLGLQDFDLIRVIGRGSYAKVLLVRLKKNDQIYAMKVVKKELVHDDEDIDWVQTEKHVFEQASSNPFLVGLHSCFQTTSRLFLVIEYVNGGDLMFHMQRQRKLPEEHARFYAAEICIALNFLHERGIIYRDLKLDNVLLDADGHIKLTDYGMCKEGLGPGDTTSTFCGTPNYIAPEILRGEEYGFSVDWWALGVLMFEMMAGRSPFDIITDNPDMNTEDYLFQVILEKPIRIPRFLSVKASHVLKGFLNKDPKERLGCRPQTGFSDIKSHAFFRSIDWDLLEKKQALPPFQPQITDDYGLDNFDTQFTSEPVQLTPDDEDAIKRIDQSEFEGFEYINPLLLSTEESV

T1 sequence (P15056 2-766 V600E limits assumed): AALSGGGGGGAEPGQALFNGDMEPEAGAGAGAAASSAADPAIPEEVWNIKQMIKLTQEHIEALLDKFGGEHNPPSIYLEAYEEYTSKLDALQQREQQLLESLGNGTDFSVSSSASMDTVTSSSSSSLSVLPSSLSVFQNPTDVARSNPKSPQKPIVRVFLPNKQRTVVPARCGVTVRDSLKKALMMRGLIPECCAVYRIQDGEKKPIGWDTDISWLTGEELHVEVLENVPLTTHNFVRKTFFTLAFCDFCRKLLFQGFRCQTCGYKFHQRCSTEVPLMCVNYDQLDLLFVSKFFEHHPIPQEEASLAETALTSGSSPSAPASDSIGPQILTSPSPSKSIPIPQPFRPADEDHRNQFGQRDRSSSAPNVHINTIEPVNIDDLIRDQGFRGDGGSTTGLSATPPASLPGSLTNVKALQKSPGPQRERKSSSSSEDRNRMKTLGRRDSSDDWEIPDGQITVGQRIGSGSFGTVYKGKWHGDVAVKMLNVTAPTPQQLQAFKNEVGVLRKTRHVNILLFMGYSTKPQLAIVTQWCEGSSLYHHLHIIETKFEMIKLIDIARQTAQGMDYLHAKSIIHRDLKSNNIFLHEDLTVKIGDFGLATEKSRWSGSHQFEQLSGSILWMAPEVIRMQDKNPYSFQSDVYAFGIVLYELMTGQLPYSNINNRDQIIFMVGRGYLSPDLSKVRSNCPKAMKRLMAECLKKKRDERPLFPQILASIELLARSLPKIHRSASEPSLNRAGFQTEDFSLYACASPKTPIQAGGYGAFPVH

Row | Structure (SMILES) | residual activity [1] [%] | IC50 [2] [nM] | residual activity [3] [%] | residual activity [4] [%] | residual activity [5] [%] | residual activity [6] [%] | residual activity [7] [%] | residual activity [8] [%] | residual activity [9] [%] | residual activity [10] [%] | residual activity [11] [%] | IC50 [12] [nM] | residual activity [13] [%] | residual activity [14] [%] | residual activity [15] [%] | residual activity [16] [%] | residual activity [17] [%] | residual activity [18] [%]
1 | CSc1cc(Oc2ccnc3[nH]c(=O)[nH]c23)ccc1NC(=O)Nc1cccc(C(F)(F)F)c1 | 75 | 1 | 100 | 100 | 100 | 100 | < 25 | 75 | 100 | 75 | 100 | 1300 | 100 | 100 | 100 | 75 | 100 | 75
2 | O=C(Nc1cc(C(F)(F)F)ccc1F)Nc1ccc(Oc2ccnc3[nH]c(=O)[nH]c23)c2ccccc12 | 75 | 37 | 100 | 100 | 100 | 50 | < 25 | 75 | 100 | 75 | 100 | 214 | 75 | 100 | 75 | 100 | 100 | 75
3 | CC(C)(C)c1cccc(NC(=O)Nc2ccc(Oc3ccnc4[nH]c(=O)[nH]c34)c3ccccc23)c1 | 75 | 79 | 75 | 75 | 100 | < 25 | < 25 | 75 | 75 | 75 | 75 | 19300 | 75 | 100 | 75 | 75 | 75 | 75
